{
  "source": "paper PMC4757811",
  "about": "(Biochemistry, 2015)",
  "key": {"NIH-3T3 cells [1]": {"tested_on": "NIH-3T3 cells", "test": "Anchored growth of stable NIH-3T3 cells", "type": "cell-based", "conditions": "NIH-3T3 stable cells, 20 000 cells plated in duplicate; hemocytometer", "in_short": "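NIH-3T3 lines stably expressing wild-type or mutant Brk were made by MSCV-PIG retroviral infection with 8 µg/mL Polybrene. Selection used puromycin (2 µg/mL) from 48 h postinfection, and lines with equivalent GFP expression were used. Cells (20 000) were plated in duplicate in 12-well plates. At each time point over several days they were trypsinized and counted by hemocytometer. Representative of three experiments; standard deviations shown.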"}, "β-catenin": {"tested_on": "β-catenin", "test": "β-catenin phosphorylation and binding, immunoprecipitation from 293T cells", "type": "cell-based", "conditions": "293T cells coexpressing β-catenin; for binding to β-catenin (in words): Flag antibody; for phosphorylation of β-catenin (in words): anti-phosphotyrosine; for binding and phosphorylation of β-catenin (in words): compared to wild-type Brk", "in_short": "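Flag-tagged β-catenin was coexpressed with Flag-Brk (wild-type or mutant) in 293T cells by PEI transfection, and lysates were made 48 h later in RIPA buffer. Lysate (1 mg/mL) was precleared on protein G agarose (1 h, 4 °C), incubated with 1 µg anti-β-catenin (1 h, 4 °C), then captured on protein G for 4 h at 4 °C. After three RIPA washes, SDS elution and blotting, membranes were probed with anti-phosphotyrosine and anti-β-catenin, then reprobed with anti-Flag for Brk association.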"}, "Akt": {"tested_on": "Akt", "test": "Akt phosphorylation in 293T cells, Western blot", "type": "cell-based", "conditions": "phospho-Akt (Ser473)", "in_short": "(§1)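 293T cells (1×10^6) transfected 24 h after plating with Flag-tagged wild-type or mutant Brk using polyethylenimine. Lysed 48 h post-transfection in RIPA buffer (pH 7.5) with protease and phosphatase inhibitors, then SDS-PAGE and PVDF blotting.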"}, "Erk1/2 [2]": {"tested_on": "Erk1/2", "test": "Erk1/2 phosphorylation in 293T cells, Western blot", "type": "cell-based", "conditions": "not serum starved", "in_short": "as §1"}, "STAT3": {"tested_on": "STAT3", "test": "STAT3 phosphorylation in 293T cells, Western blot", "type": "cell-based", "conditions": "compared to control cells or wild-type Brk", "in_short": "as §1"}, "ErbB2": {"tested_on": "ErbB2", "test": "ErbB2 interaction, co-immunoprecipitation", "type": "binding", "conditions": "293T cells cotransfected with ErbB2 and Brk; ErbB2 immunoprecipitated", "in_short": "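Flag-tagged wild-type or mutant Brk and full-length ErbB2 were co-transfected into 293T cells with polyethylenimine (8 μL per μg DNA in 150 mM NaCl), 24 h after plating. Cells were lysed at 48 h in RIPA buffer with protease/phosphatase inhibitors. Lysate (1 mg/mL) was precleared on protein G agarose, then taken with 1 μg anti-ErbB2 (1 h, 4 °C) and protein G (4 h, 4 °C). After washing, blots were probed with anti-ErbB2 and anti-Flag.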"}, "p130Cas": {"tested_on": "p130Cas", "test": "Cas phosphorylation in 293T cells, Western blot", "type": "cell-based", "conditions": "293T cells cotransfected with Brk and Cas", "in_short": "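293T cells were cotransfected with V5-His-tagged p130Cas and Flag-tagged wild-type or mutant Brk using polyethylenimine, then harvested 48 h later in RIPA buffer with inhibitors. Lysates were analysed by SDS-PAGE and PVDF Western blotting. Probes were anti-phospho-p130Cas (Tyr249), anti-p130Cas and anti-Flag.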"}, "Erk1/2 [3]": {"tested_on": "Erk1/2", "type": "cell-based", "conditions": "293T cells, serum starved, 10 ng/mL EGF for 2.5 min", "in_short": "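293T cells were PEI-transfected with Flag-Brk (wild-type or mutant) and serum-starved overnight. They were then stimulated with 10 ng/mL EGF for 2.5 min, lysed in RIPA buffer with inhibitors, and resolved by SDS-PAGE on PVDF. Blots were probed for phospho-Erk1/2 (Thr202/Tyr204), total Erk1/2 and Flag.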"}, "MCF-10a cells": {"tested_on": "MCF-10a cells", "test": "Growth of stable MCF-10a cells", "type": "cell-based", "conditions": "MCF-10a stable cells; compared to Brk WT"}, "NIH-3T3 cells [4]": {"tested_on": "NIH-3T3 cells", "test": "Nonanchored growth of stable NIH-3T3 cells", "type": "cell-based", "conditions": "NIH-3T3 stable cells, low attachment plates, day 6, triplicate", "in_short": "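NIH-3T3 lines stably expressing Brk were made by retrovirus with puromycin selection and matched for GFP expression. Cells (20 000) were seeded in triplicate in 24-well low-attachment plates. On day 6 they were centrifuged, resuspended in trypsin and counted by hemocytometer. Representative of two experiments; standard deviations shown.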"}, "Akt and Erk1/2": {"tested_on": "Akt and Erk1/2", "test": "Akt and Erk1/2 activation in SkBr3 cells", "type": "cell-based", "conditions": "SkBr3 breast cancer cells"}, "SkBr3 cells": {"tested_on": "SkBr3 cells", "test": "Growth of stable SkBr3 cells", "type": "cell-based"}},
  "data": [
    {"substance": "P450L: Brk mutant, C-terminal tail adjacent to the inhibitory tyrosine, identified in pancreatic cancer", "values": [
      {"measurement": "anchored cell growth (in words)", "setting": "NIH-3T3 cells [1]", "result": "did not survive past Day 6"}
    ]},
    {"substance": "N317S: Brk mutant, kinase domain, identified in ovarian carcinoma", "values": [
      {"measurement": "binding to β-catenin (in words)", "setting": "β-catenin", "result": "bound normally to β-catenin"},
      {"measurement": "phosphorylation of β-catenin (in words)", "setting": "β-catenin", "result": "unable to phosphorylate the protein"},
      {"measurement": "Akt phosphorylation (in words)", "setting": "Akt", "result": "still phosphorylated"},
      {"measurement": "Erk1/2 phosphorylation (in words)", "setting": "Erk1/2 [2]", "result": "still phosphorylated"},
      {"measurement": "phosphorylation of STAT3 (in words)", "setting": "STAT3", "result": "decrease in phosphorylation of STAT3"}
    ]},
    {"substance": "L16F: Brk mutant, SH3 domain, identified in clear cell renal cell carcinoma", "values": [
      {"measurement": "interaction with ErbB2 (in words)", "setting": "ErbB2", "result": "increased interaction with ErbB2 compared to wild-type Brk"},
      {"measurement": "expression of Brk upon coexpression with Cas (in words)", "setting": "p130Cas", "result": "decreased expression"},
      {"measurement": "phosphorylation of Cas (in words)", "setting": "p130Cas", "result": "decreased phosphorylation of Cas"},
      {"measurement": "binding to β-catenin (in words)", "setting": "β-catenin", "result": "decreased interaction with the protein"},
      {"measurement": "phosphorylation of β-catenin (in words)", "setting": "β-catenin", "result": "not able to phosphorylate β-catenin"},
      {"measurement": "Erk1/2 phosphorylation after EGF stimulation (in words)", "setting": "Erk1/2 [3]", "result": "no appreciable difference between wild-type and L16F Brk following stimulation with EGF"},
      {"measurement": "proliferation (in words)", "setting": "MCF-10a cells", "result": "reduced proliferation relative to wild-type Brk"},
      {"measurement": "Erk1/2 phosphorylation (in words)", "setting": "Erk1/2 [2]", "result": "increased phosphorylation of Erk1/2 compared to wild-type Brk"}
    ]},
    {"substance": "R131L: Brk mutant, SH2 domain, found in gastric cancer", "values": [
      {"measurement": "phosphorylation of Cas (in words)", "setting": "p130Cas", "result": "greater phosphorylation of Cas compared to wild-type Brk"},
      {"measurement": "binding and phosphorylation of β-catenin (in words)", "setting": "β-catenin", "result": "greater binding and phosphorylation of β-catenin as compared to wild-type Brk"}
    ]},
    {"substance": "WT: Flag-tagged wild-type full length Brk (PTK6)", "values": [
      {"measurement": "nonanchored cell growth (in words)", "setting": "NIH-3T3 cells [4]", "result": "increase in nonanchored growth"},
      {"measurement": "anchored cell growth (in words)", "setting": "NIH-3T3 cells [1]", "result": "increased cell growth compared to empty vector cells"}
    ]},
    {"substance": "V253M: Brk mutant, kinase domain, identified in head and neck squamous cell carcinoma", "values": [
      {"measurement": "phosphorylation of STAT3 (in words)", "setting": "STAT3", "result": "decrease in phosphorylation of STAT3"}
    ]},
    {"substance": "L343F: Brk mutant, kinase domain, identified in cutaneous squamous cell carcinoma", "values": [
      {"measurement": "phosphorylation of Cas (in words)", "setting": "p130Cas", "result": "greater phosphorylation of Cas compared to wild-type Brk"},
      {"measurement": "binding and phosphorylation of β-catenin (in words)", "setting": "β-catenin", "result": "greater binding and phosphorylation of β-catenin as compared to wild-type Brk"},
      {"measurement": "activation of Akt and Erk1/2 (in words)", "setting": "Akt and Erk1/2", "result": "increased activation of both Akt and Erk1/2"},
      {"measurement": "anchored or nonanchored cell growth (in words)", "setting": "SkBr3 cells", "result": "no increase in anchored or nonanchored cell growth"}
    ]}
  ]
}
